The values that follow come from ChEMBL document CHEMBL3286252, “Synthesis, biological evaluation and structure-activity relationship of new GABA uptake inhibitors, derivatives of 4-aminobutanamides” (Eur J Med Chem, 2014).

For orientation: inhibition in vivo means the share of the control response that was lost under treatment. The IC50 is the concentration that gives 50% inhibition.

In data set [1] the test system is Mus musculus. The data set is described as follows: Antinociceptive activity in albino Swiss (CD-1) mouse assessed as latency time to pain reaction at 30 mg/kg, ip by hot plate test (reference value: 13.9 +/- 1.2 secs). Type of data set: functional. To be noted: route intraperitoneal.
The subject of data set [2] is Mus musculus. The data set is described as follows: Antidepressant-like activity in albino Swiss (CD-1) mouse assessed as reduction in immobility time at 15 mg/kg, ip by forced swim test. Type of data set: functional. To be noted: route intraperitoneal. The gist of the method:
(§1)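 Compound or vehicle was given i.p. 60 min before the test. Each mouse was placed for 6 min in a glass cylinder (25 cm high, 10 cm diameter) holding 10 cm of water at 23–25 C. Immobility, meaning passive floating, was timed over the final 4 min. 7–8 mice per group; ANOVA with Dunnett's test.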

The next data set concerns the target T1, GABA transporter 2 (Mus musculus, UniProt P31651).
T1 sequence (P31651 whole entry): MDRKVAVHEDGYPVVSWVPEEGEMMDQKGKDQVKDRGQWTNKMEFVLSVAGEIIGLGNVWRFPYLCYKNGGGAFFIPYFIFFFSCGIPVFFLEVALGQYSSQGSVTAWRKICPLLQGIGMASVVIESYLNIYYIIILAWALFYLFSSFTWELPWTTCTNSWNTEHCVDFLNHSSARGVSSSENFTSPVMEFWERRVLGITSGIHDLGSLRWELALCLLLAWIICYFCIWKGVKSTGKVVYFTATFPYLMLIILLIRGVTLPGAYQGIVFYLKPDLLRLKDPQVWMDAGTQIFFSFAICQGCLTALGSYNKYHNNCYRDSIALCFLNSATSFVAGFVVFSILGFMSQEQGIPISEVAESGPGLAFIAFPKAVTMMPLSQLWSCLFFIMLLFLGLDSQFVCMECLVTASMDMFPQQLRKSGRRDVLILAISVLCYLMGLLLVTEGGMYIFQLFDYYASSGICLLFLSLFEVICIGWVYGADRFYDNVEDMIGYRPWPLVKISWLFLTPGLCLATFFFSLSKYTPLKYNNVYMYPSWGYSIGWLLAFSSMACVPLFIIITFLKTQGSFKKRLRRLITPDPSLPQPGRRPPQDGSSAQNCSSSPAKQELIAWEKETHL
The data set is described as follows: Inhibition of mouse GAT2 expressed in HEK293 cells assessed as decrease in [3H]GABA uptake. Type of data set: cell-based.

In data set [3] the test system is Mus musculus. The data set can be described thus: Antidepressant-like activity in albino Swiss (CD-1) mouse assessed as reduction in immobility time at 30 mg/kg, ip by forced swim test. It counts as functional. To be noted: route intraperitoneal. The essentials: as §1
The next data set concerns the target T2, GABA transporter 4 (Mus musculus, UniProt P31650).
T2 sequence (P31650 whole entry): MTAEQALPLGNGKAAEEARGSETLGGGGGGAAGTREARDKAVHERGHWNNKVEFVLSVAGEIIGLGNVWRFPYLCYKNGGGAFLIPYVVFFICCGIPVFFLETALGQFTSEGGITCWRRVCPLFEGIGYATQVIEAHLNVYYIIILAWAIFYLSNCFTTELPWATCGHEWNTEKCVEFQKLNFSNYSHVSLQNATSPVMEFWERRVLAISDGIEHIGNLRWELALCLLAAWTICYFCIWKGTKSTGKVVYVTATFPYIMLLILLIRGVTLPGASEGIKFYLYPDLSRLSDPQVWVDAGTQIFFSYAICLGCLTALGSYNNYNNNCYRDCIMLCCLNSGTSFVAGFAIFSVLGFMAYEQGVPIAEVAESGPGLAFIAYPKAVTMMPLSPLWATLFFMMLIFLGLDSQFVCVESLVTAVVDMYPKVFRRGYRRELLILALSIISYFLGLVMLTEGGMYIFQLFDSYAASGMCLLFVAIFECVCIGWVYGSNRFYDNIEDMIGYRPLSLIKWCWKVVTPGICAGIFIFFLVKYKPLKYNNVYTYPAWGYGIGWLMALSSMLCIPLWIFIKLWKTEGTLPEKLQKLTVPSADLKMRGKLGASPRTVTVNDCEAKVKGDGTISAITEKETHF
The data set is described as follows: Inhibition of mouse GAT4 expressed in HEK293 cells assessed as decrease in [3H]GABA uptake. Type of data set: cell-based.

Data set [4] deals with Mus musculus. The data set is described as follows: Anticonvulsant activity against pentylenetetrazole-induced seizure in albino Swiss (CD-1) mouse assessed as decrease in seizure episodes at 30 mg/kg, ip administered 60 mins prior to PTZ challenge. Type of data set: functional. To be noted: route intraperitoneal. The gist of the method: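 Male CD-1 mice (18–22 g) given compound or vehicle i.p. 60 min before PTZ 100 mg/kg s.c. Each mouse was then caged alone and watched for 30 min for clonic seizures, meaning whole-body clonus lasting >3 s with loss of righting reflex. Recorded: latency to first clonus, number of seizure episodes, and deaths within 30 min. Analysis: ANOVA/Dunnett or t-test; mortality by Fisher's exact test; 7–10 mice per group.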

For data set [5], the target named is Sodium- and chloride-dependent GABA transporter 1 (Mus musculus) (UniProt P31648). The data set is described as follows: Displacement of NO711 from mouse GAT1 expressed in HEK293 cells assessed as NO711 binding at 100 uM by LC-MS/MS analysis. Type of data set: cell-based.
The target in the next data set is T3, GABA transporter 3 (Mus musculus, UniProt P31649).
T3 sequence (P31649 whole entry): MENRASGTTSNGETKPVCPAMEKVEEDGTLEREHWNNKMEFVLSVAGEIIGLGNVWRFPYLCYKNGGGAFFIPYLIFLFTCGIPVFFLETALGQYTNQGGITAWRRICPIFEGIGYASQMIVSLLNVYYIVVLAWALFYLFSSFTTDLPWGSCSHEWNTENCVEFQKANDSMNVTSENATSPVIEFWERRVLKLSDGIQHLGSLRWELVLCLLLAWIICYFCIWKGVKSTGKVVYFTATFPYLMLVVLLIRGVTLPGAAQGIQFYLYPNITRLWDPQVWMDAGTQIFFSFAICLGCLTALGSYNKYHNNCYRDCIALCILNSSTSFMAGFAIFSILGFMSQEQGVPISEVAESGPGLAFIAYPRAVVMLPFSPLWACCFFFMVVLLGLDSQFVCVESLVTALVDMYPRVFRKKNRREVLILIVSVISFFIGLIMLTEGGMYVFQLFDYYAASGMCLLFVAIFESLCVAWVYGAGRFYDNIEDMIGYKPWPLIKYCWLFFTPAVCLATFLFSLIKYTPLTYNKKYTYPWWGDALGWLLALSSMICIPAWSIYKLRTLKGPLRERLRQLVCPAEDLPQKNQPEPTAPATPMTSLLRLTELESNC
The data set can be described thus: Inhibition of mouse GAT3 expressed in HEK293 cells assessed as decrease in [3H]GABA uptake. Type of data set: cell-based.

Data set [6] has as its system Mus musculus. The data set can be described thus: Toxicity in albino Swiss (CD-1) mouse assessed as motor impairment at 30 to 100 mg/kg, ip measured after 60 mins by rotarod test. Type of data set: organism-based. Further details: dose 30-100 mg/kg, route intraperitoneal. To be noted: in vivo, 1 h. The essentials:
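Mice were trained for 3 days at 18 rpm on a rod of 2 cm diameter. At least 24 h after the last training, they were given 30 or 100 mg/kg or vehicle (1% Tween 80) i.p. 60 min before testing at 6, 18, then 24 rpm. Impairment was defined as failing to stay on the rod for 1 min; mean time on the rod was recorded.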
(The rotarod test checks motor coordination on a turning rod.)

For data set [7], the target named is Sodium- and chloride-dependent GABA transporter 1 (Mus musculus, UniProt P31648). The data set is described as follows: Inhibition of mouse GAT1 expressed in HEK293 cells assessed as decrease in [3H]GABA uptake. It counts as cell-based.

Regarding `NCCC(C(=O)NCc1ccccc1Cl)N1CCN(C(c2ccccc2)c2ccccc2)CC1` (stereo not given), in the data set with Mus musculus [1], the Time is recorded as 18.8 s. For the same compound, in the data set on Mus musculus [2], the inhibition in vivo at 15 mg/kg is 26%. The IC50 on GABA transporter 2 is 21.9 µM; on GABA transporter 4, 15.1 µM; at GABA transporter 3 it was 10.5 µM; in data set [7], 20.9 µM. For the same compound, the inhibition in vivo at 30 mg/kg amounted to 38.5% with Mus musculus [3] and 37% in the data set on Mus musculus [4]. Also, the Activity in [5] is 55%; with Mus musculus [6] it was “Non-toxic”.
On to `NCCC(C(=O)NCc1ccc(Cl)cc1)N1CCN(C(c2ccccc2)c2ccccc2)CC1` (stereo not given), for which the Time in the data set on Mus musculus [1] turned out to be 27.5 s. The inhibition in vivo at 15 mg/kg in the data set on Mus musculus [2] turned out to be 3.8%. The IC50 on GABA transporter 2 was 20.9 µM; on GABA transporter 4 it was 12 µM; on GABA transporter 3, 10.7 µM; in data set [7], 25.7 µM. Also, the results for the inhibition in vivo at 30 mg/kg in the data set with Mus musculus [3] and with Mus musculus [4] were 28.9% and 83%, respectively. The Activity in data set [5] is 53%; with Mus musculus [6] it was “Non-toxic”.
